Here are results for 13 compounds from ChEMBL document CHEMBL4229468, “Novel cinnamaldehyde-based aspirin derivatives for the treatment of colorectal cancer” (Bioorg Med Chem Lett, 2018).

For data set [1], the system named is HCT-8. Put plainly: Cell cycle arrest in human HCT8 cells assessed as accumulation at S phase at 6 uM after 24 hrs by propidium iodide staining-based flow cytometric method (reference value: 36.19%). The data set is classed as functional. For orientation: Flow cytometry measures light scatter and fluorescence of single cells or particles in a stream.
Data set [2] has as its system HCT-8. In words: Induction of apoptosis in human HCT8 cells assessed as early apoptotic cells at 6 uM after 24 hrs in presence of ROS scavenger NAC by annexin V-FITC/propidium iodide staining-based flow cytometric method (reference value: 0.25%). The data set is classed as functional.
Data set [3] relates to HCT-8. Put plainly: Induction of apoptosis in human HCT8 cells assessed as late apoptotic cells at 3 uM after 24 hrs by annexin V-FITC/propidium iodide staining-based flow cytometric method (reference value: 2.40%).
Data set [4] deals with HCT-8. In words: Cell cycle arrest in human HCT8 cells assessed as accumulation at G1 phase at 3 uM after 24 hrs by propidium iodide staining-based flow cytometric method (reference value: 40.05%). The data set is classed as functional.
Data set [5] concerns HCT-8. Put plainly: Induction of apoptosis in human HCT8 cells assessed as early apoptotic cells at 12 uM after 24 hrs by annexin V-FITC/propidium iodide staining-based flow cytometric method (reference value: 0.25%). Format: functional.
Data set [6] relates to HCT-8. Put plainly: Cell cycle arrest in human HCT8 cells assessed as accumulation at S phase at 3 uM after 24 hrs by propidium iodide staining-based flow cytometric method (reference value: 36.19%). Format: functional.
Data set [7] has as its system HCT-8. In words: Potency index, ratio of 5-FU IC50 to test compound IC50 for human HCT8 cells. The data set is classed as functional.
The subject of data set [8] is HCT-8. Put plainly: Induction of apoptosis in human HCT8 cells assessed as early apoptotic cells at 3 uM after 24 hrs by annexin V-FITC/propidium iodide staining-based flow cytometric method (reference value: 0.25%). Format: functional.
The test system of data set [9] is HCT-8. In words: Cell cycle arrest in human HCT8 cells assessed as accumulation at G2 phase at 12 uM after 24 hrs by propidium iodide staining-based flow cytometric method (reference value: 23.77%). Format: functional.
For data set [10], the system named is HCT-8. Put plainly: Induction of reactive oxygen species formation in human HCT8 cells at 6 uM after 24 hrs by DCFH-DA dye-based flow cytometric method (reference value: 3.67%). The data set is classed as functional. The method in brief: (§1)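 Cells treated 24 h with 0, 3, 6 or 12 μM, stained with fluorogenic 2',7'-dichlorofluorescin diacetate; ROS level read by flow cytometry.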

In data set [11] the test system is HCT-8. In words: Antiproliferative activity against human HCT8 cells after 72 hrs by MTT assay. Format: functional, cell-based. As to conditions: HCT-8, 72 h. In outline: (§2)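 MTT proliferation assay (details in supplement); positive control 5-FU; mixture comparator ASA + CA physical mixture at 1:1 mole ratio; IC50 = concentration inhibiting 50% of proliferation; mean ± SD from three independent experiments.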

Data set [12] has as its system HCT-8. Put plainly: Induction of reactive oxygen species formation in human HCT8 cells at 12 uM after 24 hrs by DCFH-DA dye-based flow cytometric method (reference value: 3.67%). The data set is classed as functional. In outline: as §1
Data set [13] deals with HCT-8. Put plainly: Cell cycle arrest in human HCT8 cells assessed as accumulation at S phase at 12 uM after 24 hrs by propidium iodide staining-based flow cytometric method (reference value: 36.19%). The data set is classed as functional.
Data set [14] relates to HCT-8. In words: Cell cycle arrest in human HCT8 cells assessed as accumulation at G1 phase at 6 uM after 24 hrs by propidium iodide staining-based flow cytometric method (reference value: 40.05%). Format: functional.
Data set [15] deals with HCT-8. Put plainly: Induction of apoptosis in human HCT8 cells assessed as upregulation of cleaved caspase-3 levels after 24 hrs by Western blot method. Format: functional, cell-based. In outline:
(§3)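 Cells treated 24 h with 0, 3, 6, 12 μM or control (0.1% DMSO); whole-cell lysates immunoblotted for cleaved caspase 3 and PARP.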
For orientation: Immunoblotting shows a protein as a band on a membrane.

Data set [16] deals with HCT-8. Put plainly: Antitumor activity against human HCT8 cells xenografted in BALB/c nude mouse assessed as tumor weight at 60 mg/kg, ip administered daily for 32 days measured every 4 days during compound dosing relative to control. Format: functional. In outline: (§4)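 HCT-8 cells inoculated subcutaneously; after solid tumours established, mice randomized to daily intraperitoneal dosing at 60 mg/kg or vehicle Tween 80/PBS (5:95) for 32 consecutive days; tumour volume, tumour weight and body weight recorded; n = 6 per group; mean ± SD; P vs vehicle.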
(In general: Xenograft models place foreign cells or tissue in a host animal.)

Data set [17] deals with HCT-8. Put plainly: Cell cycle arrest in human HCT8 cells assessed as accumulation at G2 phase at 6 uM after 24 hrs by propidium iodide staining-based flow cytometric method (reference value: 23.77%). The data set is classed as functional.
Data set [18] deals with HCT-8. In words: Cell cycle arrest in human HCT8 cells assessed as accumulation at G2 phase at 3 uM after 24 hrs by propidium iodide staining-based flow cytometric method (reference value: 23.77%). The data set is classed as functional.
In data set [19] the test system is HCT-8. Put plainly: Induction of apoptosis in human HCT8 cells assessed as late apoptotic cells at 6 uM after 24 hrs by annexin V-FITC/propidium iodide staining-based flow cytometric method (reference value: 2.40%).
For data set [20], the system named is Mus musculus. In words: Toxicity in BALB/c nude mouse xenografted with human HCT8 cells assessed as change in body weight at 60 mg/kg, ip administered daily for 32 days. Format: organism-based. As to conditions: in vivo, 768 h. The method in brief: as §4
The test system of data set [21] is HCT-8. Put plainly: Induction of apoptosis in human HCT8 cells assessed as early apoptotic cells at 6 uM after 24 hrs by annexin V-FITC/propidium iodide staining-based flow cytometric method (reference value: 0.25%). Format: functional.
Data set [22] can be described thus: Selectivity index, ratio of IC50 for human CCD-841-CoN cells to IC50 for human DLD1 cells. Format: toxicity. As to conditions: CCD-841-CoN cells versus DLD1 cells, read-out: Ratio IC50. The method in brief:
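MTT IC50 in DLD-1 and non-tumorigenic CCD841 colon cells; IC50 = concentration inhibiting 50% proliferation; mean ± SD, three independent experiments.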

Data set [23] deals with HCT-8. Put plainly: Induction of reactive oxygen species formation in human HCT8 cells at 3 uM after 24 hrs by DCFH-DA dye-based flow cytometric method (reference value: 3.67%). Format: functional. The method in brief:
as §1

Data set [24] has as its system DLD-1. Put plainly: Antiproliferative activity against human DLD1 cells after 72 hrs by MTT assay. Format: functional, cell-based. As to conditions: DLD-1, 72 h. In outline:
(§5)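 MTT proliferation assay on colorectal cancer (DLD-1) or non-tumorigenic colon (CCD841) cells. IC50 is the drug concentration inhibiting 50% of cell proliferation, given as the mean ± SD of three independent experiments.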

Data set [25] concerns HCT-8. Put plainly: Induction of apoptosis in human HCT8 cells assessed as late apoptotic cells at 6 uM after 24 hrs in presence of ROS scavenger NAC by annexin V-FITC/propidium iodide staining-based flow cytometric method (reference value: 5.42%). Format: functional.
In data set [26] the test system is HCT-8. Put plainly: Cell cycle arrest in human HCT8 cells assessed as accumulation at G1 phase at 12 uM after 24 hrs by propidium iodide staining-based flow cytometric method (reference value: 40.05%). The data set is classed as functional.
Data set [27] relates to HCT-8. Put plainly: Induction of apoptosis in human HCT8 cells assessed as late apoptotic cells at 12 uM after 24 hrs by annexin V-FITC/propidium iodide staining-based flow cytometric method (reference value: 2.40%).
For data set [28], the system named is HCT-8. Put plainly: Induction of apoptosis in human HCT8 cells after 24 hrs by annexin V-FITC/propidium iodide staining-based flow cytometric method. Format: functional, cell-based.
Data set [29] concerns CCD-841CoN. In words: Antiproliferative activity against human CCD-841-CoN cells after 72 hrs by MTT assay. The data set is classed as cell-based. In outline:
as §5

Data set [30] can be described thus: Selectivity index, ratio of IC50 for human CCD-841-CoN cells to IC50 for human HCT8 cells. The data set is classed as toxicity. As to conditions: CCD-841-CoN cells versus HCT8 cells, read-out: Ratio IC50.
Data set [31] concerns HCT-8. Put plainly: Cell cycle arrest in human HCT8 cells assessed as accumulation at G1 phase after 24 hrs by propidium iodide staining-based flow cytometric method. The data set is classed as functional.
For data set [32], the system named is HCT-8. In words: Induction of apoptosis in human HCT8 cells assessed as upregulation of cleaved PARP levels after 24 hrs by Western blot method. Format: functional, cell-based. The method in brief:
as §3

The test system of data set [33] is HCT-8. In words: Antiproliferative activity against human HCT8 cells after 72 hrs in presence of aspirin by MTT assay. Format: functional, cell-based. The conditions noted are these: HCT-8, 72 h. The method in brief:
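MTT proliferation assay in HCT-8 colorectal cancer cells, run on a physical mixture with aspirin at a 1:1 mole ratio. IC50 is the concentration inhibiting 50% of cell proliferation, given as the mean ± SD of three independent experiments.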

The subject of data set [34] is HCT-8. Put plainly: Antiproliferative activity against human HCT8 cells after 72 hrs in presence of cinnamaldehyde by MTT assay. Format: functional, cell-based. The conditions noted are these: HCT-8, 72 h. The method in brief:
as §2

The structures appear in SMILES notation. pIC50: −log10 of the molar value.

`CC(=O)Oc1ccccc1C(=O)Oc1ccc(F)cc1/C=C/C=O`: the Activity in [1] was 38.71%; in [2], 7.4%; in data set [3], 5.42%; in [4], 43.17%; in data set [5], 15.84%; in data set [6], 35.89%. Moreover, the Activity in data set [8] came out at 8.69%; in [9], 12.23%; in data set [10], 25.07%; in [12] it was 47.83%; in data set [13] it was 36.15%; in data set [14], 48.66%. Besides, the Activity entry in data set [15] was “Dose-dependent effect”; in data set [16], 47%; in [17], 12.63%; in [18], 20.94%; in data set [19], 17.03%; in data set [20] it was “Non-Toxic”. Besides, the Activity in data set [21] is 15.56%; in data set [23], 18.67%; in [25], 5.58%; in [26], 51.62%; in [27], 27.71%; in [28] it was “Dose-dependent effect”. Also, the Activity result in data set [31] and in data set [32] was “Dose-dependent effect” throughout. The “Ratio IC50” value in data set [7] is 11. For the same compound, the pIC50 in data set [11] is 5.59; in data set [24], 5.37; in data set [29], 4.51. Besides, the results for the selectivity ratio in data set [22] and in data set [30] were 7 and 11, respectively.
In the case of `CC(=O)Oc1ccc(F)cc1/C=C/C=O`, in data set [11], the pIC50 is 4.98.
Still for that read-out and setting: then `CC(=O)Oc1ccccc1C(=O)Oc1ccc(Br)cc1/C=C/C=O`, with 5.25; and `COc1ccc(OC(=O)c2ccccc2OC(C)=O)c(/C=C/C=O)c1`, with 5.03; and `COc1cccc(/C=C/C=O)c1OC(=O)c1ccccc1OC(C)=O`, with 4.75.
Still for that read-out and setting: in the case of `COC(=O)c1ccccc1OC(C)=O` it was less than 4.00.
On to `O=C/C=C/c1ccccc1` [CINNAMALDEHYDE], for which the pIC50 was 4.81 in data set [33] and 4.53 in data set [11].
`CC(=O)Oc1ccccc1C(=O)Oc1ccc(C)cc1/C=C/C=O` showed a pIC50 in data set [11] of 5.07.
Same read-out and setting: then `CC(=O)Oc1ccccc1C(=O)Oc1ccc(Cl)cc1/C=C/C=O`, with 5.37.
With `O=c1[nH]cc(F)c(=O)[nH]1` [FLUOROURACIL], the values for the pIC50 in data set [11], in data set [24] and in data set [29] were 4.54, 4.48 and 4.45, respectively.
For the compound `CC(=O)Oc1ccccc1C(=O)O` [ASPIRIN], the values for the negative-log IC50 (pIC50) in [34] and in [11] were 4.81 and less than 4.00, respectively.
`COc1ccc(/C=C/C=O)c(OC(=O)c2ccccc2OC(C)=O)c1`: the pIC50 in data set [11] is 4.80.
Still for that read-out and setting: then `CC(=O)Oc1ccccc1C(=O)Oc1ccccc1/C=C/C=O`, with 4.69.

As usually defined, the pIC50 is −log10 of the IC50, conventionally taken in molar units.
